Consider one compound from ChEMBL document CHEMBL3525967, “In vitro glucuronidation of the antibacterial triclocarban and its oxidative metabolites” (Drug Metab Dispos, 2012).

Data set [1] can be described thus: Drug metabolism in human intestinal microsomes assessed as N-glucuronide-triclocarban formation incubated for 5 mins prior to UDPGA addition measured after 5 to 30 mins by LC-UV analysis. Format: ADME, Intestine, Microsome. Summed up:
(§1)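 Microsomes or UGT Supersomes (5 µg protein) were held 15 min on ice with alamethicin in 100 mM potassium phosphate pH 7.4. TCC was added at 10 µM (2% DMSO) with 10 mM MgCl2 and 10 mM saccharolactone, pre-warmed 5 min at 37 °C, then started with UDPGA. Samples at 5, 10, 15 and 30 min were quenched in ACN. Product was read by LC-UV at 265 nm; rate came from regression over time, three incubations.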

Data set [2] can be described thus: Drug excretion in Swiss webster mouse urine assessed as 2'-O-glucuronide-triclocarban formation at 5 mg/kg, po by LC-MS analysis. The format is ADME, organism-based. The arrangement: dose 5 mg/kg, route oral. The conditions noted are these: in vivo. Summed up:
(§2)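 Mice were housed two per metabolic cage, with blank urine collected over the 24 h before dosing. TCC was given by oral gavage as a 1 mg/mL solution in 20/80 DMSO/PEG400 (v/v) at 5 mg/kg. Urine was collected at 0-24 h and 24-48 h and analysed by online LC-MS. Values are the mean of two independent experiments.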

Data set [3] can be described thus: Drug excretion in Sprague-Dawley rat urine assessed as 3'-O-glucuronide-triclocarban formation at 1 mg/kg, po by LC-MS analysis. The format is ADME, organism-based. More on the design: dose 1 mg/kg, route oral. The conditions noted are these: in vivo.
The nature of data set [4]: Drug excretion in Sprague-Dawley rat urine assessed as 6-O-glucuronide-triclocarban formation at 1 mg/kg, po by LC-MS analysis. The format is ADME, organism-based. The arrangement: dose 1 mg/kg, route oral. To be noted: in vivo.
Data set [5] is described as follows: Drug metabolism in human kidney microsomes assessed as N-glucuronide-triclocarban formation incubated for 5 mins prior to UDPGA addition measured after 30 mins by LC-UV-ESI-MS/MS analysis. The conditions noted are these: 0.5 h. Format: ADME. An outline of the steps:
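Pooled human kidney or liver microsomes (liver: 25 mixed-gender donors), 5 µg protein, in 200 µL 100 mM potassium phosphate pH 7.4. Alamethicin pre-treated on ice 15 min. Final 10 µM TCC (2% DMSO), with 10 mM MgCl2 and 10 mM saccharolactone, preincubated 5 min at 37 °C. Started with UDPGA (20 mM stock). Sampled at 5, 10, 15 and 30 min into ACN containing 1 µM DCC internal standard.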

In data set [6] the target is T1, UDP-glucuronosyltransferase 1A8 (Homo sapiens, UniProt Q9HAW9).
T1 sequence (Q9HAW9 whole entry): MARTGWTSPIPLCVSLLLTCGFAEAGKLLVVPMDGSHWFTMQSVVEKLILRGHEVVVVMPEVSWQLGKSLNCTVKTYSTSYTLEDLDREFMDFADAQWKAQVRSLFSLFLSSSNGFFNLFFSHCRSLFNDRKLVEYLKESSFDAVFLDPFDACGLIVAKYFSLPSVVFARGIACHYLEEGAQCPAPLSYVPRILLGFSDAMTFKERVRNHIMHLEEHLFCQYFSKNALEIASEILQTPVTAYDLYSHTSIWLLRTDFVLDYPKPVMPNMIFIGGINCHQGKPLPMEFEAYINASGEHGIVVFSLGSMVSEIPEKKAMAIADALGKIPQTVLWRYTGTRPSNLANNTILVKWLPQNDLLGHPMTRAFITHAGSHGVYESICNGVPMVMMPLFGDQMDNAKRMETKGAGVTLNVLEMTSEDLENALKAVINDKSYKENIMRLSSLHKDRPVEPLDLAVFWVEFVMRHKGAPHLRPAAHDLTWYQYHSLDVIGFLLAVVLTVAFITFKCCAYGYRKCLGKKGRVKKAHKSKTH
Description: Drug metabolism assessed as human UGT1A8-mediated N-glucuronide-triclocarban formation expressed in baculovirus infected insect sf9 cells incubated for 5 mins prior to UDPGA addition measured after 5 to 30 mins by LC-UV analysis. Format: ADME. An outline of the steps:
as §1

A short description of data set [7]: Drug metabolism in cynomolgus monkey liver microsomes assessed as N'-glucuronide-triclocarban formation incubated for 5 mins prior to UDPGA addition measured after 5 to 30 mins by LC-UV analysis. The format is ADME, Macaca fascicularis. Summed up:
as §1
(Liver microsomes are a subcellular fraction often used to study metabolism.)

The nature of data set [8]: Drug metabolism in cynomolgus monkey liver microsomes assessed as N'-glucuronide-triclocarban formation incubated for 5 mins prior to UDPGA addition measured after 30 mins by LC-UV-ESI-MS/MS analysis. Format: ADME, Macaca fascicularis. To be noted: 0.5 h. Summed up:
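TCC was incubated at 10 µM (2% DMSO) in 100 mM phosphate pH 7.4 with alamethicin-treated microsomes or Supersomes, 10 mM MgCl2 and 10 mM saccharolactone. After 5 min pre-incubation at 37 °C, UDPGA was added to start the reaction. Protein was raised up to 2 mg/mL. Samples were quenched in ACN with 1 µM DCC internal standard, centrifuged, and N-glucuronides detected by LC-ESI-MS/MS in SRM mode.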

Data set [9] addresses T1, UDP-glucuronosyltransferase 1A8. Put plainly: Drug metabolism assessed as human UGT1A8-mediated N'-glucuronide-triclocarban formation expressed in baculovirus infected insect sf9 cells incubated for 5 mins prior to UDPGA addition measured after 5 to 30 mins by LC-UV analysis. The format is ADME. Summed up: as §1
For data set [10], the target named is T2, UDP-glucuronosyltransferase 2B4 (Homo sapiens, UniProt P06133).
T2 sequence (P06133 whole entry): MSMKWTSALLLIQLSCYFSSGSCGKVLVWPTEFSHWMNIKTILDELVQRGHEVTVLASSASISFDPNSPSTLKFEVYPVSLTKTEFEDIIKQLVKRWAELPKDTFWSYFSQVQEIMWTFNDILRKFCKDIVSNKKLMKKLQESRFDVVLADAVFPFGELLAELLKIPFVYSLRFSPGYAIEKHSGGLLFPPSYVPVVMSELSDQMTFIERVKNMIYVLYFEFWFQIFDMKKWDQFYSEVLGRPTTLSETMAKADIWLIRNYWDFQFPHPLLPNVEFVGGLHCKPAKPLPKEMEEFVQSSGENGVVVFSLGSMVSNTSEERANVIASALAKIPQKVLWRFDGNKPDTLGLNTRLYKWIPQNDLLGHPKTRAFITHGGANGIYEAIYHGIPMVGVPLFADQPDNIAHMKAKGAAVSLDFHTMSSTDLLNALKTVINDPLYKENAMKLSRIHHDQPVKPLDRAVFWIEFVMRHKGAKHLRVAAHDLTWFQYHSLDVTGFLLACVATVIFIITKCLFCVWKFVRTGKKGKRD
Description: Drug metabolism assessed as human UGT2B4-mediated N'-glucuronide-triclocarban formation expressed in baculovirus infected insect sf9 cells incubated for 5 mins prior to UDPGA addition measured after 5 to 30 mins by LC-UV analysis. Format: ADME. An outline of the steps: as §1

A short description of data set [11]: Drug excretion in Swiss webster mouse urine assessed as N'-glucuronide-triclocarban formation at 5 mg/kg, po by LC-MS analysis. The arrangement: dose 5 mg/kg, route oral. Format: ADME, organism-based. To be noted: in vivo. An outline of the steps: as §2
A further data set deals with Liver microsome. Put plainly: Drug metabolism in Sprague-Dawley rat liver microsomes assessed as N'-glucuronide-triclocarban formation incubated for 5 mins prior to UDPGA addition measured after 5 to 30 mins by LC-UV analysis. Format: ADME. An outline of the steps: as §1
Data set [12] is described as follows: Drug metabolism in human intestine microsomes assessed as N'-glucuronide-triclocarban formation incubated for 5 mins prior to UDPGA addition measured after 5 to 30 mins by LC-UV analysis. Format: ADME. Summed up:
as §1

Regarding `O=C(Nc1ccc(Cl)cc1)Nc1ccc(Cl)c(Cl)c1` [TRICLOCARBAN], the Drug metabolism result in [1] is “metabolite_not_detected”; in [5] it was “metabolite_detected”; in [6], “metabolite_not_detected”; in data set [7], “metabolite_not_detected”; in data set [8], “metabolite_detected”; in data set [9], “metabolite_not_detected”. In addition, the Drug metabolism result (in data set [10]; in the data set on Liver microsome; in data set [12]) was “metabolite_not_detected” throughout. Besides, the Drug excretion result in data set [2], in data set [3], in data set [4] and in data set [11] was “metabolite_detected” each time.
